Measured values published in publication PMC9716449 (International Journal of Tryptophan Research : IJTR, 2022).
“Also recorded” adds a separate entry of the source.

What was measured:
[1] = target: T1, rhTDO (Homo sapiens, UniProt P48775); assay: Enzyme assay; assay type: biochemical
[2] = tested on: A172 cells expressing IDO1 and TDO; assay: Kyn production in A172 cells expressing IDO1 and TDO by IFN-γ stimulation; assay type: cell-based, human; conditions: IFN-γ 10 ng/mL; 524 μM L-Trp, 24 hours
How it was run: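 A172 cells, grown 24 h after seeding, were given test compound 1 h before co-addition of L-Trp (final 524 μM) and IFN-γ (final 10 ng/mL) to express IDO1 and TDO. After 24 h, Kyn was quantified by Ehrlich reaction (CCl₃COOH plus p-dimethylaminobenzaldehyde in acetic acid) at 460 nm. IFN-γ-stimulated, DMSO-treated cells served as control. Triplicates; 3 independent experiments.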

[3] = tested on: CT26-Ido1 tumors; assay: Antitumor activity in mice bearing CT26-Ido1 tumors; assay type: in vivo, mouse; conditions: oral, 50.0 mg/kg
How it was run: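 Female BALB/c mice (6 weeks) received 1 × 10⁵ CT26-Ido1 cells s.c. in the right and left dorsal regions. On day 6 they were randomised (n = 8) to vehicle or 12.5, 25 or 50 mg/kg p.o. once daily. Caliper diameters were taken every 2 days to day 14, with V = (W² × L)/2. Tumours were weighed on day 14 and %IR was taken from mean tumour weights versus vehicle. Body weight every 2 days was expressed relative to day 1. Tumour Kyn and Trp were measured by ELISA after dissociation in PBS.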

[4] = tested on: A172 (TDO); assay: Cell-based Kyn production assay in A172 cells; set-up: species or system human; conditions: A172 cells expressing TDO
How it was run: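 TDO-dependent Kyn production: A172 cells were seeded and grown 24 h, exposed to test compound for 1 h, then given L-Trp (final 524 μM) without cytokine and cultured 24 h. Kyn was detected by Ehrlich reaction, adding aqueous 7% CCl₃COOH mixed 2:5 with 2% p-dimethylaminobenzaldehyde in acetic acid, and absorbance read at 460 nm. Triplicate samples; 3 independent experiments.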

[5] = tested on: TDO; assay: TDO mRNA expression in A172 cells; assay type: cell-based, human; conditions: for TDO expression: mRNA and Western blot (Supplemental Figure 2)
[6] = target: rhIDO1 (Homo sapiens, UniProt P14902); assay: Enzyme assay; assay type: biochemical; conditions: read-out: IC50 value on rhIDO1; cell-free; 200 μM L-Trp
Chain of rhIDO1 (P14902 whole entry): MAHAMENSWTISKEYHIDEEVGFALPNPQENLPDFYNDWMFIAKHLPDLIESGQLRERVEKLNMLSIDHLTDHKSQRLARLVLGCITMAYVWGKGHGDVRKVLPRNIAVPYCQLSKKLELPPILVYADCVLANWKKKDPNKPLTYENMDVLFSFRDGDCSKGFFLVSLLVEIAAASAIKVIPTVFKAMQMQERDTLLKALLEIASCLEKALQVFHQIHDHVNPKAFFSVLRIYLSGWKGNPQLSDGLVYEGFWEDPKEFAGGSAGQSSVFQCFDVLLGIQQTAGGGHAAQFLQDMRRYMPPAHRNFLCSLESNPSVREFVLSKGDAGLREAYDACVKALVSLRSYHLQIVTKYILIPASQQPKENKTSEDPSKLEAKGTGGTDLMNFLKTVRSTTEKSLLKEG

[7] = target: T1, rhTDO; assay: Kinetics analysis; assay type: biochemical; conditions: Lineweaver-Burk plot; 680C91 0.5 and 1 μM, PVZB3001 1 and 2 μM
How it was run: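 Mode of inhibition was taken from Lineweaver–Burk plots of the recombinant human enzyme, plotting inverse initial rate against inverse L-Trp concentration with or without test compound. DMSO served as control.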

[8] = tested on: NK-92MI cells; assay: NK-92MI viability after addition of Kyn; assay type: cell-based, human; conditions: 72 h after addition of Kyn
[9] = tested on: NK-92MI cells; assay: Granzyme B production assay in NK-92MI; assay type: cell-based, human; conditions: NK-92MI treated with Kyn 72 h, then 5.5 h fresh medium; ELISA
How it was run: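 NK-92MI cells were pre-cultured for 72 h with Kyn, then moved to fresh medium without Kyn for 5.5 h. Culture supernatant was collected and granzyme B quantified with a human granzyme B ELISA following the kit protocol.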

[10] = tested on: A172 cells; assay: Cell viability assay; assay type: cell-based, human
How it was run: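 A172 cells were seeded and grown 24 h, then given test compound for 1 h before L-Trp (final 524 μM), with no IFN-γ. After 24 h of culture, WST-8 was added for 40–60 min at 37°C and absorbance read at 450 nm. Triplicate samples; 3 independent experiments.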

[11] = tested on: TDO; assay: Western blot of TDO protein in A172 cells; assay type: cell-based, human; conditions: at 1000 nM
How it was run: (§1)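 Cells were lysed in RIPA buffer with protease inhibitors. Lysate (20–30 μg protein/lane) was separated by polyacrylamide gel electrophoresis and transferred to PVDF. Membranes were blocked with 5% skim milk or a signal-enhancing blocking reagent, then probed with primary antibody overnight at 4°C and secondary antibody 1 h at room temperature. Bands were visualised by ECL imaging.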

[12] = tested on: ERK1/2; assay: Western blot of ERK1/2 phosphorylation in A172 cells; assay type: cell-based, human
How it was run: as §1

T1 sequence (P48775 whole entry): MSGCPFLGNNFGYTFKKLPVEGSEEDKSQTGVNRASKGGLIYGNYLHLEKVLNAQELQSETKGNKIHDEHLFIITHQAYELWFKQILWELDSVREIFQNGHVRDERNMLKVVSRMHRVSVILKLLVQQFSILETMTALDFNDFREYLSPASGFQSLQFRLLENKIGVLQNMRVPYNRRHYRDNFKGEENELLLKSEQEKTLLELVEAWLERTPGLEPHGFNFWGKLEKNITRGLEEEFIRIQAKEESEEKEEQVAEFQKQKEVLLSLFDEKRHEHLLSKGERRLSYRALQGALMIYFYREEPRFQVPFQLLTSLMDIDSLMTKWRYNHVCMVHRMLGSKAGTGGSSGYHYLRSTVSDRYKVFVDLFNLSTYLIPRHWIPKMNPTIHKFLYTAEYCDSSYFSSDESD

SMILES: NS(=O)(=O)NCCNc1nonc1C(=NO)Nc1ccc(F)c(Br)c1 [epacadostat]
- Enzymatic activity of TDO ([1]; at 1 μM or higher concentrations): inhibited the enzymatic activity of TDO
- Kyn production in A172 cells expressing both IDO1 and TDO (in words) [2]: decreased Kyn production; also recorded: inhibited Kyn production more effectively
- Antitumor effect [3]: moderate effect without statistical significance

SMILES: Cc1cc(C(=O)NOCCO)c(Nc2ccc(I)cc2F)n(C)c1=O [AZD8330]
- Kyn production in A172 cells (in words) [4]: attenuated Kyn production
- TDO expression [5]: reduction of TDO expression

SMILES: Fc1ccc2c(/C=C/c3cccnc3)c[nH]c2c1 [680C91]
- IC50 [6]: > 10 µM
- Kyn production in A172 cells (in words) [4]: reduced
- Inhibition pattern against TDO [7]: competitive inhibition
- Kyn production in A172 cells expressing both IDO1 and TDO (in words) [2]: decreased Kyn production; also recorded: Partial inhibition of Kyn production

SMILES: Nc1ccccc1C(=O)CC(N)C(=O)O (stereo not shown) [Kyn, Kynurenine]
- Viability of NK-92MI cells [8]: reduced
- Granzyme B production [9]: reduced

SMILES: Cn1c(=O)c(F)c(Nc2ccc(I)cc2F)c2c(=O)n(C[C@@H](O)CO)cnc21 [TAK-733]
- Kyn production in A172 cells (in words) [4]: attenuated Kyn production
- TDO expression [5]: reduction of TDO expression

SMILES: CC(=O)Nc1cccc(-n2c(=O)n(C3CC3)c(=O)c3c(Nc4ccc(I)cc4F)n(C)c(=O)c(C)c32)c1 [trametinib]
- Inhibitory activity against rhTDO (in words) ([1]; cell-free assay): did not inhibit
- Kyn production in A172 cells (in words) [4]: decreased Kyn production in a dose-dependent manner
- Cell viability of A172 cells (in words) [10]: without reducing cell viability
- TDO mRNA expression ([5]; at 100 nM): downregulated
- TDO protein expression [11]: downregulated
- ERK1/2 phosphorylation [12]: inhibition of ERK1/2 phosphorylation
